Assay results: the EternaBench riboswitch data

Tested on: MS2 coat protein
Assay: apparent Kd, MS2 coat protein; higher = weaker binding; RNA-MaP array; FMN 200 µM where present
Procedure, shortened: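 Binding was read on Illumina sequencing-chip clusters where stalled E. coli RNA polymerase had transcribed each design. A titration of SNAP-549-labelled MS2 coat protein began at 0.7 or 1.5 nM and doubled to 3 µM, once without ligand and once with constant ligand, in 100 mM Tris-HCl pH 7.5, 80 mM KCl, 4 mM MgCl2, BSA, DTT, yeast tRNA and Tween-20. The apparent Kd is the median of filtered per-cluster binding-curve fits, based on green signal normalised to red-channel RNA signal and control-cluster median Fmax.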

[1] = designed as: ON switch for flavin mononucleotide, no ligand
[2] = ligand present: flavin mononucleotide, designed as: ON switch for flavin mononucleotide
[3] = designed as: OFF switch for flavin mononucleotide, no ligand
[4] = ligand present: flavin mononucleotide, designed as: OFF switch for flavin mononucleotide

Sequence | apparent Kd [1] [nM] | apparent Kd [2] [nM] | apparent Kd [3] [nM] | apparent Kd [4] [nM]
ACAGAUGCUGACAUGAGGAUCACCCAUGUUAGAUUGUUAUGUCAGGAUAUUAUCUGGCAACCAGAUGAGAAGGGACCAUCUGUG | 16.5 | 7.33 |  | 
ACAGGACCAGUCAGGAUAUGCAGGCGAAUCUGCUUGUAGAAGGGACAUGAGGAUCACCCAUGUGCCGUGGGAUU |  |  | 19.6 | 31.4
ACAGUAUAUGUAGGAUAUCAUUGGCCAGGUAGGUGAGAAGGGCAUAGUACAUGAGGAUCACCCAUGUGUUGGUCCUCGCAGAAA |  |  | 392 | 233
ACAUAAAUUCGAGGAUAUCGGUGAUAAAGAAGACGAGAAGGCGAUUUAAGAUAUAUGGUUAAAGACAUGAGGAUCACCCAUGUA | 32.1 | 29.7 |  | 
ACAUACAUUCGAGGAUAUCGGUGAUAACUCAAACGAGAAGGCGAUUUAAAACAUAAUGCUGUAGACAUGAGGAUCACCCAUGUA | 497 | 137 |  | 
ACAUCGACAGGAUAUACGUGAGUGGAAAAAGUGUAUCCACUACAUGAGGAUCACCCAUGUAGAAGGGUCGAUGA |  |  | 18.5 | 19.8
ACAUGACAUGAGGAUCACCCAUGUCGAUAAAAGCAAGGAUAUGGGCCCGAGUCGUUCGGACCAGAAGGUGCGUCUC | 23.6 | 18 |  | 
ACAUGAGGAUCACCCAUGUAAAAUGAAGAAGGUAGAUACUUGAGGAUCACCCAUGUACAUGGGACUAAGGAUAUUCUAAUAAUU | 76.9 | 64.3 |  | 
ACAUGAGGAUCACCCAUGUAAAAUUAGGAUAUAUGACUGCACAUGAGGUUCACCCAUGUUCUACCGUAGAAGGGAUAAAUAAUU | 71.1 | 75.6 |  | 
ACAUGAGGAUCACCCAUGUAAAGCGAGGAUAUUUCACUGCACAUGAGGUUCGCCCAUGUUCUGCGGAAGAAGGUGCAAAUAAUU |  | 28.1 |  | 
ACAUGAGGAUCACCCAUGUAGAAGGAGAGGGCAGAAUUUACGCAGGAUAUGCAUUUUUGGGAAAAGUAGAAGGGUGAGGGCGGA | 36.4 | 25.2 |  | 
ACAUGAGGAUCACCCAUGUAUACAUAGGAUAUUGGUGAUCAGGCAUGUUUUACAGGAUAUGUCUGCGAGAAGGAUGCAAGUUGC | 557 | 424 |  | 
ACAUGAGGAUCACCCAUGUAUUACAUGGUUAAGUUUAUUAACAGAAGGCGAAAUUACCACUUUUUCGAGGAUAUGUAUUCUAUA |  |  | 38.2 | 52.7
ACAUGAGGAUCACCCAUGUGAAAGAAAUGGCUGACUUUGAGCUAGGAUAUUUGUGCAUAUCAAACGAAGAAGGAGCAUUACUGG |  |  | 22.2 | 21
ACAUGAGGAUCACCCAUGUGAACAUAGGAUAUUGGUGAUCAGGCAUGUUAUACAGGAUAUGUCUGCGAGAAGGAUGCACGUUGC | 567 | 341 |  | 
ACAUGAGGAUCACCCAUGUGAUGAUCUCCCAUGUUAUAUUUCAGAAGGCUCGCGUGUUUGAUGAGAGAGGAUAUGGAAUAUACG |  |  | 325 | 272
ACAUGAGGAUCACCCAUGUGGAGUGAAGAAGGUGGUUACUUAUGACUCUCCCAUGUACAUAGGACUGAGGAUAUUCUAAUAAUU | 88.5 | 81.7 |  | 
ACAUGAGGAUCACCCAUGUUAAACGAGGAUAUAUGACUGCACAUGAGGUUCACCCAUGUUCUACCGUAGAAGGUGUAAAUAAUU | 68.5 | 70.6 |  | 
ACAUGUAAUGCAGGAUAUUUUACACAUGAGGAUCACCCAUGUGACCAGAGGAAUUGCUAUGAGUAAAAGAAGGGUAUGUACAUG |  |  | 72.3 | 86.4
ACAUGUCGUGAGAAGGACGGCGUGCAUAGCGCCGUAGGAUAUCAAGACAUGAGGAUCACCCAUGUACGCGUGUCCCGCCGUGCU |  |  | 38.7 | 303
ACAUUUAAUACAGGAUAUGUUAGUAUACAGUAGAUUGGUUAUUACACAACAACAGAAGGGUAGAACAUGAGGAUCACCCAUGUA | 85.1 | 55.3 |  | 
ACAUUUAUAUCAGGAUAUACAAUACAAUGAUUAGUAGAAGGGAUUAUUACAUGAGGAUCACCCAUGUCAUGUGUCAUAAUAACC |  |  | 27.6 | 24.1
ACCAGUGCAUGAGGAUAUCACAUCGGUAUCCUCCAGUGCGGCGUUCGACAUGAGGAUCACCCAUGUGAGAAGGCAUGAACUCGG |  |  | 15.6 | 18.6
ACCUUACAUGAGGAUCACCCAUGUUAGGAUAUCUCGCUUGCGCAAUCACAACGCAAGCAGAGAAGGGACGCGGG |  |  | 29.1 | 33.4
ACCUUACAUGAGGAUCACCCAUGUUAGGAUAUCUCGCUUUCGCUGUCACAGCGCAAGCAGAGAAGGGACACGGG |  |  | 33.9 | 64.5
ACGAAGACACAAAUGUUCCACGGUGCAGAAGGGUCCCUCACAUGAGGAUCACCCAUGUAACUCGGACAGGAUAUGCUCUUGGGA | 47.4 | 5.86 |  | 
ACGAGGUCAGGAUAUACGGAGAGAGGGAGUUGGUUAGGGUAACAUGAGGAUCACCCAUGUAGAAGGGACUAGGG |  |  | 48.6 | 40.3
ACGAGUAAAGCAGGAUAUCUAUUGUCUCUGUAACAUGAGGAUCACCCAUGUAGAGAAGGGCUUAGUCAUACACUUCGAAGUUGC |  |  | 9.78 | 9.77

Sequence | apparent Kd [1] [nM] | apparent Kd [2] [nM] | apparent Kd [3] [nM] | apparent Kd [4] [nM]
ACGAUUCACUCAGGAUAUGUAUCACCUCGUUACCAACAUGAGGAUCACCCAUGUCCGUGGCUCGGACAGAAGGGAGAAGAAUCG | 733 | 220 |  | 
ACGCAACAUGAGGAUCACCCAUGUGAGGAUAUGUAAAUAGUAAACAAAUAGGAAAUGAACAGAAGGCACACCGG |  |  | 33.8 | 46
ACGCCAAUCGAGAAGGGCCCAUGUGCUACGUCGGCAGGAUAUCGACAUGAGGAUCACCCAUGUUGGCGAUCCUUUUUGGCUAAC |  |  | 147 | 212
ACGCCCUGAGGAUAUCUUUUCCCGUACAUGAGGAUCACCCAUGUUUUCCUCCGGGCUUCGAGAGAAGGCAGGCCCA |  |  | 22.3 | 41.2
ACGCCCUGAGGAUAUCUUUUCCCGUACAUGAGGAUCACCCAUGUUUUCCUCCGUGCUUCGAGAGAAGGCAGGCCCA |  |  | 807 | 436
ACGGAGACACAAAUGUUCCACGGUGCAGAAGGGUCCCUCACAUGAGGAUCACCCAUGUAACUCGGACAGGAUAUGCUCCUGGGA | 135 | 9.78 |  | 
ACGGCAAUCACAGGAUAUGGUUACAUGAGGAUCACCCAUGUCUAGGGUCUAAUUAGGUAUAACUACCAGAAGGGUGAAGGCCUA |  |  | 97.1 | 80.1
ACGGCAGUCGAAGGAUAUGGUUACAUGAGGAUCACCCAUGUCUAGGUUCUUAAAUAGUAUAAUUUCCAGAAGGUCGAAGGCCUA |  |  | 29.4 | 35.5
ACGUAUCGUGUAGGAUAUGACCCAGGAAACUGGUCAGAAGGACAUGAGGAUCACCCAUGUAGAGUAUGUUAGGAUGACGUAUGC |  |  | 42.5 | 305
ACGUGACGGUGCGCGAGCGGACGGAGAAGGCAGACAUGAGGAUCACCCAUGUGAGCCUGCUAUUCUGAGGAUAUCCGUCCACAC |  |  | 30.4 | 167
ACGUUGUCAGGAUAUCGUUAAUUUAGUUGUUUGUAUUAGUUCGAGAAGGGACAUGAGGAUCACCCAUGUUUGCU |  |  | 24.4 | 27.1
ACUAAACGAGGAUAUACUGACAGGCCUCAAACAUACAUCAAACAUGAGGAUCACCCAUGUAGAAGGCGUAAACU |  |  | 34.5 | 25.1
ACUACUUACUAGGAUAUCAGAGUCGAAAGACUCUGAGAAGGAGUAACAUGAGGAUCACCCAUGUGUCCUAUAGU |  |  | 17.9 | 29.4
ACUACUUAGUGAGGAUAUACAUAAUUUAUAACUGUAGAAGGCACAAACCUCAAUACAUGAGGAUCACCCAUGUUAUAUAUCUAA |  |  | 62.6 | 64.3
ACUAGAUGAGGAUAUGCACAUUUUAGUGUUCCUCUAGAUUAACAUGAGGAUCACCCAUGUAGAAGGCGUCAUUA |  |  | 68 | 76.6
ACUAGAUGAGGAUAUGCAUAUUUUCGUGUUCUUCUAGGUUAACAUGAGGAUCACCCAUGUAGAAGGCGUCUGGA |  |  | 19.6 | 37.7
ACUAUACGAGGAUAUACUGACGGGCCUCAGGCAUACAUCAAACAUGAGGAUCACCCAUGUAGAAGGCGUAUACU |  |  | 79.4 | 29.2
ACUGUUUGACUCCUCUUAUACAUGAGGAUCACCCAUGUUAUCGAGGAUAUGCAUUAGAGUGUUUAGCAGAAGGCGAUGUAAUUG |  |  | 6.72 | 14.4
ACUUCACAUGAGGAUCACCCAUGUCAGGCCGGACUAGGAUAUUAUCAUGCAGCGUGACCGUGAGAAGGAGUUGGAU | 110 | 114 |  | 
ACUUCUAAGCAGAAGGCAGUCAUAGUAUUCGUCAUGUAGACAUGAGGAUCACCCAUGUAUAGUACUGAGGAUAUGCUUGGAUAG |  |  | 24 | 24.4
ACUUGUAAGCAGAAGGCAGUCAUUGUAUUCGUCAUGUAGACAUGAGGAUCACCCAUGUAUAGUACUGAGGAUAUGCAUCGAUAG |  |  | 7.88 | 17.2
AGAAAACAUGAGGAUCACCCAUGUGAGGAUAUCGAUGUCCAAAAAAAAGUGCGGGACUCGAGAAGGCACUUGGA |  |  | 28.6 | 37.6
AGAAAACGAGGAUAUACGUGCAUAUUCUCGCCCAAUGGGCAACAUGAGGAUCACCCAUGUAGAAGGCGUAAAGA |  |  | 37.4 | 71.7
AGAAACUACGAGAAGGACAUAUGACUAAGACUAAACAUGAGGAUCACCCAUGUAGGAUAUCGUAGUUUCAGGAUCGUGAGAUCA |  |  | 5.75 | 7.87
AGAAACUACGAGAAGGACAUAUGAUUAAGACGAAACAUGAGGAUCACCCAUGUAGGAUAUCGUAGUUUCAGGAUCGUGAGAUCA |  |  | 7.21 | 17.8
AGAAACUACGAGAAGGACAUGUGAACCUUCAAUUACAUGAGGAUCACCCAUGUAGGAUAUCGUAGUUUCAGGAUCGUGAGAUCA |  |  | 16.7 | 115
AGAAACUACGAGAAGGACAUGUGGUCCAAAACAAACAUGAGGAUCACCCAUGUAGGAUAUCGUAGUUUCAGGAUCGUGAGAUCA |  |  | 284 | 61.8
